Reference: paper PMC3149845 (The Journal of neuroscience : the official journal of the …, 2011)
“Also recorded” adds a separate entry of the source. Like-named read-outs stand apart in the source and are kept apart here. Peptide text beside a SMILES is read from it.

Experiments:
[1] = biological target: smTas1R2:T40S/E142D+smTas1R3 (Saimiri sciureus, UniProt A3QP08, E142D/T40S); test: Ca2+ mobilization, mutated squirrel monkey receptor; type: cell-based, squirrel monkey (Saimiri sciureus); conditions: for response in dose-response experiment: versus smTas1R2+smTas1R3
smTas1R2:T40S/E142D+smTas1R3, sequence (A3QP08 20-834 T40S/E142D): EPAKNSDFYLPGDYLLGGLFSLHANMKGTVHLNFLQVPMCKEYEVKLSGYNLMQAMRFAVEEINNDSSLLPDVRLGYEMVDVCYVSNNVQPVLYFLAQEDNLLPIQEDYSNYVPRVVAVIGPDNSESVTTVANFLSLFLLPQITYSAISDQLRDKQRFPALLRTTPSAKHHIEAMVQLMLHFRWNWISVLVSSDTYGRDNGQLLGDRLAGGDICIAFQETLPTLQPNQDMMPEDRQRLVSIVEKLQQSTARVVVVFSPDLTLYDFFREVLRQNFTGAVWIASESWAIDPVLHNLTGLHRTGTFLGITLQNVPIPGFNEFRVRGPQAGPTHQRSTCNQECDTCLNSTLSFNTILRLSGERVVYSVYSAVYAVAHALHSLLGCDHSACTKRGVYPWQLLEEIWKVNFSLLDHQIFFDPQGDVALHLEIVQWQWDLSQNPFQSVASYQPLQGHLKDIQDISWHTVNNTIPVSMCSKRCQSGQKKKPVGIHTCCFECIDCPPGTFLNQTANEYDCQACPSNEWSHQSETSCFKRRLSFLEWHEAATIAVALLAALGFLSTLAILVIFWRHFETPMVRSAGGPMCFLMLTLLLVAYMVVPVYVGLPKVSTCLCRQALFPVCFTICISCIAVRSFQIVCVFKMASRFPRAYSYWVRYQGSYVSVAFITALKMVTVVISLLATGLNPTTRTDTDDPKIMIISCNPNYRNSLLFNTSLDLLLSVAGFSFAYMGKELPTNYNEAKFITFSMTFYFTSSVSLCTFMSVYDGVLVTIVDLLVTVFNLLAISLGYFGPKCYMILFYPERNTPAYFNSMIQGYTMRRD

[2] = biological target: hTas1R2:S40T/V66L/I67S/D142E+hTas1R3 (Homo sapiens, UniProt Q8TE23, D142E/I67S/S40T/V66L); test: Ca2+ mobilization, mutated human receptor; type: cell-based; conditions: aspartame 10mM, neotame 1mM, sucralose 2 mM; compared with hTas1R2/hTas1R3
hTas1R2:S40T/V66L/I67S/D142E+hTas1R3, sequence (Q8TE23 20-839 S40T/V66L/I67S/D142E, one chain of several): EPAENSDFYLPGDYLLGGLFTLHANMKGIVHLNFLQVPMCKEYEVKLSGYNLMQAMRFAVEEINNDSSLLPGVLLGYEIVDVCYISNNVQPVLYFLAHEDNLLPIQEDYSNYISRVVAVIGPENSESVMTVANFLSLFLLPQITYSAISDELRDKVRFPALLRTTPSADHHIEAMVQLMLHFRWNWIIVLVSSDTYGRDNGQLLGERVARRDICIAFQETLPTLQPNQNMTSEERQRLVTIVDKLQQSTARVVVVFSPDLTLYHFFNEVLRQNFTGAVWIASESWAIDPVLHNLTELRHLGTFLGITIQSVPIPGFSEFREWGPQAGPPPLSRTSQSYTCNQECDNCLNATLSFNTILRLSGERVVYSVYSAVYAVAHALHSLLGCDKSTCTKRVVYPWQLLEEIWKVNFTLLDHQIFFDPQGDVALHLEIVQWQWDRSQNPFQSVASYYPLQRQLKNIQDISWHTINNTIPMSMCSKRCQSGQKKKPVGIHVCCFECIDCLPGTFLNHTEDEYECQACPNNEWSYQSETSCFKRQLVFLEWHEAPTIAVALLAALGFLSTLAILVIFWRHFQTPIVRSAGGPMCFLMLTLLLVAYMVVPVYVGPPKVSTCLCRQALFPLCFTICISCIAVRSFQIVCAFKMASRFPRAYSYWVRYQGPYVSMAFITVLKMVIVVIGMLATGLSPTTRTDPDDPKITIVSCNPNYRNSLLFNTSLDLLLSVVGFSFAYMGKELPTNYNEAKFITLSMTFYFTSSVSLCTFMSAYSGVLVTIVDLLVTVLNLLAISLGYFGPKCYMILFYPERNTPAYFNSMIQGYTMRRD
Outline: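 HEK293E cells grown at 37°C in Opti-MEM with 5% FBS and seeded at 50,000/well. Cells co-lipofected with Tas1R plasmids and Gα16-gust44 (0.06 μg each per well); medium changed at 20 h, assayed 24 h later. Cells loaded 1 h with Fluo-4 AM in HEPES-buffered HBSS. Tastant added at 30 s; fluorescence (ex 488/em 525 nm) read every 2 s for 150 s more. ΔF/F normalised to human receptor maximal sucralose response; mean ± SEM, three independent experiments.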

[3] = biological target: T1, hTas1R2:S40T/I67S/D142E+hTas1R3 (Homo sapiens, UniProt Q8TE23, D142E/I67S/S40T); test: Ca2+ mobilization, mutated human receptor; type: cell-based; conditions: for calcium response to sweetener: aspartame 10mM, neotame 1mM, sucralose 2 mM, compared with hTas1R2/hTas1R3; for response in dose-response experiment: versus hTas1R2+hTas1R3
T1 sequence (Q8TE23 20-839 S40T/I67S/D142E): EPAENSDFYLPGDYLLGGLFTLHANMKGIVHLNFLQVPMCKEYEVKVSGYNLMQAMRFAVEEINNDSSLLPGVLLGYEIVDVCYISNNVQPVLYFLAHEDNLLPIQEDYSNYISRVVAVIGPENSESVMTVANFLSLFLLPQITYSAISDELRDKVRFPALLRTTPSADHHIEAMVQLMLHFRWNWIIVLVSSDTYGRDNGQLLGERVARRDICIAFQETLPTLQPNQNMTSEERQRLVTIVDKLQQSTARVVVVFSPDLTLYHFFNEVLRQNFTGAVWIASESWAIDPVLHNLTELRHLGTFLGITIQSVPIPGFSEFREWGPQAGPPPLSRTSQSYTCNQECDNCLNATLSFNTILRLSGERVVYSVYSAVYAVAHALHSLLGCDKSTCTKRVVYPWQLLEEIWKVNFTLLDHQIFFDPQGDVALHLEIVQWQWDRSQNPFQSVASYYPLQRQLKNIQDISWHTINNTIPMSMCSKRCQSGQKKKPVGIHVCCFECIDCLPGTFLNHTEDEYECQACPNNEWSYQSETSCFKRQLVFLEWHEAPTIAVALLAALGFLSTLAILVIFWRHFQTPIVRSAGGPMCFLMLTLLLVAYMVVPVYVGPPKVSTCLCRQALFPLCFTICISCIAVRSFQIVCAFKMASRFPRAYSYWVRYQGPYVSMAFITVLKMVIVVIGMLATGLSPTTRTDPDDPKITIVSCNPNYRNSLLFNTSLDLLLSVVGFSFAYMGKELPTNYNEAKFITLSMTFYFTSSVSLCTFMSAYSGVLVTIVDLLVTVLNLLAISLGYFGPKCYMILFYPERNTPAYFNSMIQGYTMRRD
T1 sequence (Q7RTX0 21-852 partner): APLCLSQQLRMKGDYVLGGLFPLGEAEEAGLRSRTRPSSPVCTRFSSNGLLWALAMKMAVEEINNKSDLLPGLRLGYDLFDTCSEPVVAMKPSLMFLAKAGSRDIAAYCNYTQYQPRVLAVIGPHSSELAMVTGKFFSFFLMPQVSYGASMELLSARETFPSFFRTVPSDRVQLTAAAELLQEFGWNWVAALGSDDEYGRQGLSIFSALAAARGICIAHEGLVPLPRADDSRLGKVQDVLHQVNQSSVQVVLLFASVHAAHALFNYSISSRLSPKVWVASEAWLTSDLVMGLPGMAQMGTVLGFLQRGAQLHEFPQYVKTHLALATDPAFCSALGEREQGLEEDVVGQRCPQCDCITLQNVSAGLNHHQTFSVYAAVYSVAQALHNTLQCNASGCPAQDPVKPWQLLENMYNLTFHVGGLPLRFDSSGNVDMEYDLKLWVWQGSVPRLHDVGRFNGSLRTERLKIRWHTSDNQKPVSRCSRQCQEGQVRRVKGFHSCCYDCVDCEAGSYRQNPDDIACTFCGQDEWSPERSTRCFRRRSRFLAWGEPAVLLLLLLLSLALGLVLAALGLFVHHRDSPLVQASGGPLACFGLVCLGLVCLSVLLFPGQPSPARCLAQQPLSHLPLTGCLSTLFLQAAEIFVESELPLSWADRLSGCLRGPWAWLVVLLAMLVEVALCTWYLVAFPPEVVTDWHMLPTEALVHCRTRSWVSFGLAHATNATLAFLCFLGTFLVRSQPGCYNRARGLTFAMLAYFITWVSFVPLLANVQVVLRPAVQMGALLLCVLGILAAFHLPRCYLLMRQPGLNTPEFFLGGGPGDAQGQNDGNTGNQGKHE

[4] = biological target: smTas1R2:S67I/E142D+smTas1R3 (Saimiri sciureus, UniProt A3QP08, E142D/S67I); test: Ca2+ mobilization, mutated squirrel monkey receptor; type: cell-based, squirrel monkey (Saimiri sciureus); conditions: for response in dose-response experiment: versus smTas1R2+smTas1R3; for Bottom (B) of sigmoid dose-response fit / Top (T) of sigmoid dose-response fit: ΔF/F normalized to maximum response of hTas1R2/hTas1R3 to neotame
smTas1R2:S67I/E142D+smTas1R3, sequence (A3QP08 20-834 S67I/E142D): as the sequence (A3QP08 20-834 T40S/E142D) above, with S21T, S48I counted along it

[5] = cited from earlier work
[6] = ΔF/F normalized to maximum response of hTas1R2/hTas1R3 to neotame
[7] = HEK293E cells with Gα16-gust44, dose-response, calcium mobilization

Row | Structure (SMILES) | EC50 [1] [µM] | response in dose-response experiment ([1]; dose-response) | Bottom (B) of sigmoid dose-response fit [1, 6] | Top (T) of sigmoid dose-response fit [1, 6] | calcium response to sweetener [2] | calcium response to sweetener [3] | response in dose-response experiment ([3]; dose-response) | EC50 [4] [µM] | response in dose-response experiment ([4]; dose-response) | Bottom (B) of sigmoid dose-response fit [4] | Top (T) of sigmoid dose-response fit [4] | sweet potency relative to sucrose ([5]; ref Meguro et al., 2000) [times] | EC50 [1, 7] [µM] | EC50 [3, 7] [µM] | Bottom (B) of sigmoid dose-response fit [3, 6] | Top (T) of sigmoid dose-response fit [3, 6] | EC50 [4, 7] [µM] | sweetness relative to aspartame ([5]; ref Garbow et al., 2001)
1 | COC(=O)[C@H](Cc1ccccc1)NC(=O)[C@@H](N)CC(=O)O [aspartame, L-α-aspartly-L-phenylalanine methyl ester] (H-Asp-Phe-OMe) | 1400 | good response | −3.314 | 42.4 | greatly impaired | greatly impaired responsiveness | no responses | 5600 | good response | −0.6682 | 26.17 | 200 |  |  |  |  |  | 
2 | COC(=O)[C@H](Cc1ccccc1)NC(=O)[C@H](CC(=O)O)NCCC(C)(C)C [neotame] |  | good responses |  | 69.46 | greatly impaired | greatly impaired responsiveness; also recorded: almost completely abolished | weaker responses |  | good responses | −5.754 | 56.59 |  | 2100 | 12000 | −1.486 | 39.87 | 1000 | about 40 times
